Screening data from PubChem.
GRK2 aptamer HTS: human GRK2 inhibition via aptamer displacement | P25098 | bead flow cytometry, FAM-aptamer displacement from GRK2 | 330,000 tested, 0.59% active | inhibition of aptamer binding, % at 10 µM;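 active means inhibition of aptamer binding above 40%, roughly 3 SD of noise, on plates passing a quality check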;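 further: median bead fluorescence of bound FAM aptamer so fluorescent compounds give negative values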
aDG glyco up: increases alpha dystroglycan glycosylation | Pro5-aDG cells, alpha-DG glycosylation AlphaScreen (IIH6); 0% Pro5, 100% B10-LARGE cell signal | activation, % at 10 µM | 360,000 tested, 0.22% active | AID 624168;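 active means activation of at least 8% versus controls, or a plate z-score of at least 8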;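 further: Pro5 are CHO cells carrying HIG-tagged alpha-DG that lacks glycosylation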
procasp7 counter: counter-screen: procaspase-7 (human) activation; recombinant procaspase-7, Ac-DEVD-pNA absorbance 405 nm; D23A/D198A/D206A triple mutant, cannot self-cleave; scale: DMSO 0, 5 µM enzyme 100; activation, % at 8.5 µM; P55210; 330,000 tested, 0.093% active;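 active means percent activation above the screen-wide mean plus 3 SD, cut at about 25% in these data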
Target sequence (P55210 whole entry D23A/D198A/D206A): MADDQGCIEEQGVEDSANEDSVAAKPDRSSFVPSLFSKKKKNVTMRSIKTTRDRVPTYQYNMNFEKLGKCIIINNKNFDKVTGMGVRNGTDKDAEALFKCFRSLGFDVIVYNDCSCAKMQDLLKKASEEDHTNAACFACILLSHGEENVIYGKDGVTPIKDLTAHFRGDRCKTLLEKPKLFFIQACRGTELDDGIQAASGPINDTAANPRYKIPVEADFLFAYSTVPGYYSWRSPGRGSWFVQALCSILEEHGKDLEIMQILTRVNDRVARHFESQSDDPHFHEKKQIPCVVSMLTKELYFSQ
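Replicates: singlicate. Assay system: Procaspase-7 triple mutant (PC-7 D3A). Signal: 405 nm absorbance of p-nitroaniline. Times: 1 h preincubation, 2 h reaction. Buffer or medium: Zinc-free HEPES pH 7.4 with 300 mM NaCl, 0.01% Triton X-100. Also added: DEVD-pNA substrate. Benchmarks: DMSO wells as 0%, DMSO with 5 µM added PC-7 as 100%.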
procasp3 activ: activators of human procaspase-3; recombinant procaspase-3 D3A, Ac-DEVD-pNA absorbance 405 nm; activation, % at 8.5 µM; 330,000 tested, 0.11% active; AID 463141;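 active means activation above the mean of all tested compounds plus 3 SD, cut at about 21% in these data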
Target sequence (P42574 whole entry D9A/D28A/D175A): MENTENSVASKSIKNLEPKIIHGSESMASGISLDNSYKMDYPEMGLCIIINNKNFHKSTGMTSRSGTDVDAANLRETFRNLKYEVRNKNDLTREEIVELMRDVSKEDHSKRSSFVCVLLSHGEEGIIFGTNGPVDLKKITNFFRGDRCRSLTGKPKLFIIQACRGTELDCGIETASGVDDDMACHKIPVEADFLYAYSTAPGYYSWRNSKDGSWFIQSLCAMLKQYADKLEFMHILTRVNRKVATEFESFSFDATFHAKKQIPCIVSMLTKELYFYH
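Test system: Procaspase-3 D3A mutant, all three cleavage aspartates alanine | Dosing: Single dose, 8.5 µM nominal compound, 0.8% DMSO | Schedule: 1 h preincubation, 2 h reaction | Technique: 405 nm absorbance of p-nitroaniline, reads at 0 and 120 min | Repeats: One well per compound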
CaV13 FRET inh: Primary screen for inhibitors of IQ motif and Ca2+-dependent inactivation inhibitor domain binding in CACNA1D, Förster resonance energy transfer in living cells, … | HEK cells, CFP/YFP FRET ICDI-IQ, plate reader, 10 min; percent FRET-ratio fall versus neutral wells | inhibition, % at 12.3 µM | 340,000 tested, 0.098% active;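 active means mean replicate inhibition of at least 30% and at least 1% of replicates passing that level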
T cell HTS: T cell immune modulators affecting CD8 T cell-vesicle binding | 2C CD8+ T cell-vesicle binding, flow cytometry; hits give low values | response (vesicle binding), % at 7 µM | 330,000 tested, 0.068% active;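 active means response, share of CD8 T cells binding vesicles, and their 90th percentile fluorescence all below set limits, cut at about 80% in these data, passing the limit was not always enough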;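 further: values below 100% mean blocked vesicle binding to the CD8+ T cells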
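Also added: QL9-peptide-loaded Drosophila micro-vesicles bearing Ld, ICAM-1 and B7-1; Test system: purified 2C TCR transgenic mouse naive CD8+ T cells; Measured by: cytometric PE anti-B7-1 and Alexa647 anti-CD8 signals after 1% paraformaldehyde fixation; Timing: binding step 1.5 h, 37 °C, antibody labelling 20 min, ice.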
GRK2 inh confirm: confirmation of human GRK2 inhibitors displacing RNA aptamer; aptamer displacement, % at 10 µM; 2,000 tested, 4% active; shares compounds with GRK2 aptamer HTS; bead-bound GRK2, FAM-aptamer displacement, flow cytometry;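 active means aptamer displacement above 40%, near three times the noise of non-fluorescent compounds, on plates passing quality checks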;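 further: negative values mostly reflect intrinsic compound fluorescence rather than true enhancement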
Aptamer quench: counter-screen for GRK2 aptamer inhibitors: fluorescent aptamer quenchers; 110 tested, under 10 active; AID 504521; shares compounds with GRK2 aptamer HTS; fluorescence change (kMESF span), kMESF (concentration not given with the values); Fluorescent RNA aptamer beads, quenching, flow cytometry; hits give high values;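 active means compounds whose bead fluorescence drops by more than 37 kMESF across the dose range, marking them as dye quenchers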
Aptamer quench SP: aptamer fluorescence quenching in GRK2 counter-screen | AID 504580 | Carboxyfluorescein RNA aptamer on beads, flow cytometry quenching; hits give low values | fluorescence response (% of DMSO), % at 10 µM | 2,000 tested, under 10 active | shares compounds with GRK2 aptamer HTS;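 active means compounds that quench the bead-bound fluorescent RNA probe, cutting fluorescence to under half of the solvent control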;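 further: counterscreen run without GRK2 so only probe quenching by compound is measured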
aDG glyco conf: confirmation of alpha dystroglycan glycosylation activators | AID 651671 | shares compounds with aDG glyco up | activation, % at 10 µM (by protocol) | Pro5-aDG cells, alpha-DG glycosylation, IIH6 AlphaLISA; scaled to LARGE-overexpressing B10 cells as 100% | 600 tested, 17% active;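 active means activation of at least 7% in one or more replicates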;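 further: cells exposed to compound for two days before detection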
Large screens that a line does not name were inactive (follow-up assays come after a bar, where shown). A selection: hits, their analogues and other compounds. The true share with any hit is near 1.1%.

CCOc1ccccc1-n1c(O)c(C=Nc2ccc(N(CC)CC)cc2)c(=O)[nH]c1=O	none (no result: CaV13 FRET inh)
CN1CCN(c2ccc(C(N)=O)cc2N)CC1	GRK2 aptamer HTS 43 | GRK2 inh confirm inactive | Aptamer quench SP inactive
O=C(Nc1ccccc1)N1Cc2cc(Br)ccc2-n2nncc2C1	none (no result: GRK2 aptamer HTS, aDG glyco up, procasp7 counter, procasp3 activ, T cell HTS)
CC[n+]1c(/C=C/N(C)c2ccccc2)sc2ccc(Cl)cc21	GRK2 aptamer HTS 92 | GRK2 inh confirm 41 | Aptamer quench inactive | Aptamer quench SP inactive
CC(C)N1C(=O)/C(=C/C=C/c2ccco2)C(=O)N(Cc2ccco2)C1=O	none | GRK2 inh confirm inactive | Aptamer quench SP inactive
C[C@]12CCC3C(CCC4=C/C(=N/OCC(=O)NC(CCC(=O)O)C(=O)O)CC[C@@]43C)C1CCC2O (stereo partly specified)	none
O=C1NCN(c2ccccc2)C12CCN(C(c1cc3ccccc3o1)c1nnnn1C1CCCCC1)CC2 (stereo unspecified)	aDG glyco up 8.4 (no result: GRK2 aptamer HTS, procasp7 counter, procasp3 activ, T cell HTS) | aDG glyco conf inactive
Cc1ccc(C(=O)NCCN2CCC3(CC2)C(=O)NCN3c2ccccc2)cc1	none (no result: GRK2 aptamer HTS, aDG glyco up, procasp7 counter, procasp3 activ, T cell HTS)
C[N+](C)(C)CCOC(=O)CBr	none | GRK2 inh confirm inactive | Aptamer quench SP inactive
O=C(NCCN1CCC2(CC1)C(=O)NCN2c1ccccc1)c1ccc(Cl)c(Cl)c1	none (no result: GRK2 aptamer HTS, aDG glyco up, procasp7 counter, procasp3 activ, T cell HTS)
CN1CCN(C(=O)COc2ccc(S(=O)(=O)N(C)Cc3ccccc3)cc2)CC1	GRK2 aptamer HTS 54 | GRK2 inh confirm inactive | Aptamer quench SP inactive
CN1CCN(c2nc([N+](=O)[O-])nn2C)CC1	aDG glyco up 25 | aDG glyco conf inactive
CCN(CC)c1ccc(N=Cc2c(O)n(-c3ccccc3C)c(=O)[nH]c2=O)cc1	none | GRK2 inh confirm inactive | Aptamer quench SP inactive
COc1cccc2c1N=C1CCCC3CN(C(C)=O)CCC123 (stereo unspecified)	none (no result: GRK2 aptamer HTS, procasp7 counter, procasp3 activ, T cell HTS)
COc1cccc(NP2(=O)OCC(C)([N+](=O)[O-])CO2)c1 (stereo unspecified)	none (no result: GRK2 aptamer HTS, procasp7 counter, procasp3 activ, T cell HTS)
CC(C)(C)n1nnnc1C(c1cc2ccccc2o1)N1CCC2(CC1)C(=O)NCN2c1ccccc1 (stereo unspecified)	none (no result: GRK2 aptamer HTS, procasp7 counter, procasp3 activ, T cell HTS)
COc1ccc(NC(=O)N2C[C@@H]3C[C@@H](C2)c2cccc(=O)n2C3)c(OC)c1	none (no result: CaV13 FRET inh)
CC(=O)OCC[N+](C)(C)C	none
CCC(=NCCc1c[nH]c2ccccc12)c1c(O)n(C)c(=O)n(C)c1=O	aDG glyco up 5.0 | aDG glyco conf inactive
NC(=O)C1CCN(/C=C2\C(=O)NC(=O)N(Cc3ccco3)C2=O)CC1	GRK2 aptamer HTS 47 | GRK2 inh confirm inactive | Aptamer quench SP inactive
CCN1CCN(c2nc([N+](=O)[O-])nn2C)CC1	none
O=C(O)c1cccc2c1NC(C(=O)O)C1CC(Sc3ccccc3[N+](=O)[O-])C(Cl)C21 (stereo unspecified)	GRK2 aptamer HTS 60 | GRK2 inh confirm 41 | Aptamer quench inactive | Aptamer quench SP inactive
C[C@]12CCC3C(CCC4=C/C(=N/OCC(=O)NC(CCC(N)=O)C(=O)O)CC[C@@]43C)C1CCC2O (stereo partly specified)	none | GRK2 inh confirm inactive | Aptamer quench SP inactive
O=C1C2CCCN2C(c2ccc(Cl)c(Cl)c2)N1c1ccccn1 (stereo unspecified)	aDG glyco up 7.0 | aDG glyco conf inactive
COC(=O)C1=C(c2ccc(Cl)c(C(F)(F)F)c2)C[C@@H]2CC[C@H]1N2C(=O)N1CCC(C)CC1	none (no result: CaV13 FRET inh)
